Source: PubChem
The list is not random: actives were taken first. Their share in the collection is about 2.7%.
pPAFAH FP inh: inhibitors of human plasma PAF acetylhydrolase (pPAFAH); Q13093; AID 463082; recombinant pPAFAH, FP-rhodamine probe fluorescence polarization; 330,000 tested, 1.5% active; inhibition, % at 3.39 µM;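 active means inhibition above the mean inhibition across the screen plus 3 SD, cut at about 25% in these data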;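 further: inhibitors block binding of the rhodamine activity-based probe so polarization drops; 0% = enzyme with DMSO and 100% = wells lacking pPAFAH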
PAFAH2 inh: PAFAH2 (human) inhibition; 340,000 tested, 0.99% active; inhibition, % at 3.39 µM; AID 492956; recombinant PAFAH2, FP-rhodamine activity probe, fluorescence polarization;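 active means inhibition above the mean over all tested compounds plus 3 SD, cut at about 30% in these data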;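 further: inhibitors block probe labeling of enzyme so polarization drops; 0% = enzyme with DMSO and 100% = wells lacking PAFAH2 protein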
ASAP1 GAP inh: blocks human ASAP1-stimulated Arf1 GTP hydrolysis; Q9ULH1; GDP FP detection; inhibition, % at 16.5 µM; 360,000 tested, 0.19% active; in the data active means inhibition above about 25%;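 further: 0% = vehicle with enzyme and substrate and 100% = no enzyme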
Target sequence (Q9ULH1 325-724 limits assumed): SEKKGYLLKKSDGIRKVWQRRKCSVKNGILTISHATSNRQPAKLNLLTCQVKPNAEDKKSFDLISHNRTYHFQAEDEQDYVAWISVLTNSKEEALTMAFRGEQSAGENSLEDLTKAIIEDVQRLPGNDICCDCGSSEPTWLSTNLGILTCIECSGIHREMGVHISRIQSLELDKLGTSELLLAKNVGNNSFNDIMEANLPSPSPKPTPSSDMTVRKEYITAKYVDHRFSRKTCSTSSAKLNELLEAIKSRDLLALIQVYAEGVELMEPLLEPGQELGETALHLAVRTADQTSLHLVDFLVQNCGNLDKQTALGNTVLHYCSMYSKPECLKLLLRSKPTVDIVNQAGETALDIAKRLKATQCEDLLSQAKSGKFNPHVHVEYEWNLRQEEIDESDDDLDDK
PAFAH1B2 FP inh: blocks human PAF acetylhydrolase 1b catalytic subunit 2 | P68402 | recombinant PAFAH1B2, FP-rhodamine activity probe, fluorescence polarization | inhibition, % at 3.39 µM | 340,000 tested, 1.2% active | AID 492953;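 active means inhibition above the mean of all tested compounds plus 3 SD, cut at about 24% in these data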;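 further: 0% = enzyme with DMSO and 100% = wells lacking PAFAH1B2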
Target sequence (P68402 whole entry, looked up): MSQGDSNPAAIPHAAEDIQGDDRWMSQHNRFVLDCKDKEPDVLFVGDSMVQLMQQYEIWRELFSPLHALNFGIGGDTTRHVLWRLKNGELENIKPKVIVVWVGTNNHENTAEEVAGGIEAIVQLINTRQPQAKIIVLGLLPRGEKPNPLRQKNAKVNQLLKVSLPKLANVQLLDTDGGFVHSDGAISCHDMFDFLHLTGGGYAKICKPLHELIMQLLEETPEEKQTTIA
PAFAH1B3 FP inh: blocks human PAF acetylhydrolase 1B catalytic subunit 3; Q15102; recombinant PAFAH1B3, FP-rhodamine probe, fluorescence polarization; inhibition, % at 3.39 µM; 340,000 tested, 0.28% active; AID 492972;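 active means inhibition above the screen-wide average of all tested compounds plus 3 SD, cut at about 25% in these data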;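 further: 0% = enzyme with DMSO only and 100% = wells lacking PAFAH1B3 protein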
ARFGAP1 inhibitor: inhibitors of rat ARFGAP1; 360,000 tested, 0.26% active; inhibition, % at 16.5 µM; Arfgap1-stimulated ARF1 GTP hydrolysis, GDP FP detection; AID 651572;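 active means inhibition above a per-plate limit, mean inhibition of low control wells plus 3 SD, cut at about 25% in these data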;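 further: 0% = DMSO wells with enzyme and 100% = wells lacking Arfgap1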
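system = rat Arfgap1 catalytic domain, aa 1-136 | technique = FP, GDP Alexa 633 tracer displaced from anti-GDP antibody, 620/688 nm | compound = one concentration, 16.5 µM, DMSO 1.26% | medium = HEPES-based buffer, pH 7.5 | timing = compound-enzyme preincubation 20 min, reaction 120 min, detection 60 min, 25 °C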
* hit, by the source's call; x = not tested or not shown.

SMILES	pPAFAH FP inh	PAFAH2 inh	ASAP1 GAP inh	PAFAH1B2 FP inh	PAFAH1B3 FP inh	ARFGAP1 inhibitor
CCCCCCC[C@@H](C/C=C/CCC(=O)N(C)C/C(=C/Cl)C/C(=C\C(=O)N1CC(OC)=CC1=O)OC)OC	28*	8	6	3	7	-12
COc1ccc(C(=O)OCC(=O)NC(=O)NC2CCCC2)c(OC)c1	3	25	-7	1	5	7
CCOC(=O)c1cc(C#N)c(SCC(=O)c2cc(C#N)c(SC)nc2C)[nH]c1=O	14	4	9	4	9	-6
COc1ccc(OCCCC(=O)OCC(=O)Nc2ccc(Cl)cn2)cc1	26*	9	1	2	5	7
O=C1S/C(=C\C=C\c2ccco2)C(=O)N1c1ccccc1	26*	6	5	-3	-3	5
O=[N+]([O-])c1cc(Cc2ccccc2)cc(C=Nc2ccc(N3CCOCC3)cc2)c1O	34*	5	x	25*	8	x
COc1ccccc1CNC(=O)c1n[nH]c2ccccc12	28*	2	22	-1	-1	8
O=C(N[C@@H](Cc1cccnc1)C(=O)N1CCC[C@H]1C(=O)NC1CCCC1)C1CC1	x	x	2	x	x	-11
CCOC(=O)C1=C(c2ccccc2)N=c2s/c(=C\c3ccco3)c(=O)n2C1c1cccs1 (stereo not given)	29*	3	5	8	8	2
CCCCOc1ccc(S(=O)(=O)Nc2ccc(NC(C)=O)cc2)cc1	12	0	0	5	4	-8
C=CCOc1c(Br)cc(/C=N/Nc2ccc(C(=O)O)cc2)cc1OCC	30*	16	-4	3	6	-2
COc1ccc(C(C(=O)NC(C)(C)C)N(CCc2ccccc2)C(=O)CCC(=O)Nc2cc(C)on2)cc1 (stereo not given)	5	5	5	0	7	4
O=C(CN1CCN(S(=O)(=O)c2ccc(Cl)cc2)CC1)Nc1ccc(F)cc1F	1	-2	x	28*	6	x
CCCS(=O)(=O)N1CCCC(C(=O)c2ccccc2OC)C1 (stereo not given)	-1	3	10	-2	4	-5
O=C(CN(Cc1ccco1)C(=O)CNS(=O)(=O)c1ccc(Cl)cc1)NCc1ccc(F)cc1	10	22	-11	26*	2	13
CCCOc1ccc(CNC(=S)Nc2ccccc2)cc1Cl	-3	-2	4	3	3	4
CCCCCCSC1=C(C#N)C(c2ccccc2)CC(=O)N1 (stereo not given)	13	1	-2	12	3	2
Cc1nc2ccc(S(=O)(=O)NCC(=O)NCCc3ccc(Cl)cc3)cc2s1	6	10	17	25*	5	0
CC(C)[C@H](CO)NC(=O)[C@H]1O[C@@H](n2ccc(=O)[nH]c2=O)[C@H](O)[C@@H]1O	x	x	-5	x	x	-14
CC1CC(NC(=O)/C=C/C(=O)O)CC(C)(C)C1 (stereo not given)	4	7	10	24*	4	0
CN(Cc1ccccc1)C(=O)COC(=O)c1ccc2c(c1)OCO2	26*	16	0	4	-6	0
CCOC(=O)N1CCN(C(=O)COC(=O)Cc2ccc(Cl)cc2)CC1	34*	4	-3	5	8	9
CC(C)(C)[C@H]1COC(=O)[C@@H](Cc2ccc(F)cc2)CC/C=C/C[C@@H](CC(=O)N[C@@H](CO)Cc2ccccc2)C(=O)N1	12	-1	-1	27*	-3	6
NS(=O)(=O)c1cccc(NC(=O)CN2C(=O)C(=O)N(Cc3ccccc3)C2=O)c1	4	-6	3	-6	6	-7
CCCCc1ccc(Nc2nc(CCC)cc(=O)[nH]2)cc1	29*	0	1	1	2	-3
SMILES	pPAFAH FP inh	PAFAH2 inh	ASAP1 GAP inh	PAFAH1B2 FP inh	PAFAH1B3 FP inh	ARFGAP1 inhibitor
COc1cc(/C=N/Nc2nc3c(c(=O)n(C)c(=O)n3C)n2Cc2ccccc2)ccc1OC(=O)c1ccco1	34*	2	6	0	15	10
COc1ccc(N2C(=O)[C@H]3[C@@H](C2=O)C2c4ccccc4C=NN2[C@H]3C(=O)C(C)(C)C)cc1 (stereo not given in full)	0	7	6	7	3	4
O=c1oc(Cl)c(Cl)c2ccccc12	2	35*	-1	0	16	5
N#CC1=C(S)N(c2ccccc2)C(c2ccc(-c3cc(Cl)ccc3Cl)o2)NC1=O (stereo not given)	36*	-2	-3	7	5	-15
COc1ccc(N2CCN(c3ncnc4scc(-c5ccccc5)c34)CC2)cc1	32*	1	2	3	3	0
CC(=O)c1ccc(Nc2nc3ccccc3nc2NS(=O)(=O)c2cccs2)cc1	27*	18	7	1	5	3
O=C(CNc1ccc2c(c1)OCO2)N/N=C\c1cn(Cc2ccccc2)c2ccccc12	30*	-9	-2	4	4	11
COc1cc(OC)c(NC(=O)CCNS(=O)(=O)c2ccc3c(c2)CC(C)N3C(C)=O)cc1Cl (stereo not given)	0	-1	9	5	9	-7
O=C(NN1C(=O)/C(=C\c2cccnc2)SC1=S)C(c1ccccc1)c1ccccc1	13	7	1	29*	5	-1
COc1ccccc1CNC(=O)COC(=O)c1ccc(C(=O)c2ccccc2)cc1	24	-6	5	47*	-8	-5
O=S(=O)(N1CCCCC1)n1nnc2cc3ccccc3cc21	x	x	3	x	x	0
CC1CCC(NC(=O)CN2CCN(S(=O)(=O)c3ccc(Br)s3)CC2)CC1 (stereo not given)	x	x	-4	x	x	-3
CC(=O)Nc1ccc(S(=O)(=O)NCC2CCN(C(=O)C(=O)c3cc4ccccc4o3)CC2)cc1	x	x	2	x	x	11
COc1ccc(C)cc1NC(=O)CN1CCN(S(=O)(=O)c2ccc(Br)cc2)CC1	-4	2	3	28*	-3	-2
Cc1c(NC(=O)C23CC4CC(CC(C4)C2)C3)c(=O)n(-c2ccccc2)n1C	0	11	3	8	2	-20
CCCCc1c(-c2ccccc2OC)ncn1Cc1ccccc1C	x	x	2	x	x	9
N#Cc1c(-c2ccccc2)nc(SCC(=O)Nc2ccc(OC(F)(F)Cl)cc2)[nH]c1=O	-7	-4	5	79*	14	-16
Cc1ccc(Nc2nc(-c3c(C)nc4ccccn34)cs2)cc1	28*	7	16	6	9	14
O=C(NCC1CCCO1)c1nc2c(nnn2Cc2ccccc2Cl)c(=O)[nH]1 (stereo not given)	2	16	-10	8	8	-4
NS(=O)(=O)c1ccc(NC(=O)COC(=O)C2CCCCC2)cc1	9	-1	11	2	8	-9
O=c1c2ccccc2ncn1CCCSc1ccc(Cl)cc1	5	6	-4	51*	7	7
COc1ccc(/C=C2/SC(=S)N(CC(=O)O)C2=O)cc1OCc1ccc(Cl)cc1	-2	-2	12	12	2	-1
C#CCN1CC(COc2ccccc2)Oc2cccc(Oc3ccc(OC)cc3)c2S1(=O)=O (stereo not given)	x	x	9	x	x	7
Cc1ccc(CN2CC(N3CCC[C@@H]3C)CS2(=O)=O)cc1 (stereo not given in full)	x	x	-4	x	x	-2
